RanGTP-Impb inh: inhibitors of RanGTP-importin-beta interaction, primary screen, biochemical, FRET, CFP-Ran, YFP-importin-beta, homogeneous. cell-free CFP-Ran/YFP-importin-beta FRET ratio. inhibition, % (no concentration beside the values). 1.1% of 300,000 active. AID 2216;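 active means more than half of the replicate wells show a fall in the fluorescence ratio signal beyond about 16%, limit read from the data, passing the limit was not always enough; inconclusive means exactly half of the replicate wells pass the set limit; inactive means fewer than half of replicates pass the limit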;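 further: 0% = DMSO wells and 100% = Ran loaded with GDP instead of GTP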
eIF4E 4G PPI: blocks eIF4E binding to eIF4G | TR-FRET eIF4E-eIF4GI(517-606) binding, 2 h | inhibition, % at 21.7 µM | 0.37% of 220,000 active | AID 782;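 active means inhibition above about 30%, limit read from the data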;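 further: 0% = full FRET control wells and 100% = background wells lacking eIF4GI fragment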
Target sequence (P63073 whole entry, looked up, the tested form may be a part): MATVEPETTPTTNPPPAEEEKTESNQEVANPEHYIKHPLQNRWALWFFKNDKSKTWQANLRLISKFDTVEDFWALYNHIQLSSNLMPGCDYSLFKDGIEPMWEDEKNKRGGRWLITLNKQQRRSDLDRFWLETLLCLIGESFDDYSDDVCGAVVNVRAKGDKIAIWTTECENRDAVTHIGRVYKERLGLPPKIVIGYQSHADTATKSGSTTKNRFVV
Target sequence (Q04637 whole entry, looked up, the tested form may be a part): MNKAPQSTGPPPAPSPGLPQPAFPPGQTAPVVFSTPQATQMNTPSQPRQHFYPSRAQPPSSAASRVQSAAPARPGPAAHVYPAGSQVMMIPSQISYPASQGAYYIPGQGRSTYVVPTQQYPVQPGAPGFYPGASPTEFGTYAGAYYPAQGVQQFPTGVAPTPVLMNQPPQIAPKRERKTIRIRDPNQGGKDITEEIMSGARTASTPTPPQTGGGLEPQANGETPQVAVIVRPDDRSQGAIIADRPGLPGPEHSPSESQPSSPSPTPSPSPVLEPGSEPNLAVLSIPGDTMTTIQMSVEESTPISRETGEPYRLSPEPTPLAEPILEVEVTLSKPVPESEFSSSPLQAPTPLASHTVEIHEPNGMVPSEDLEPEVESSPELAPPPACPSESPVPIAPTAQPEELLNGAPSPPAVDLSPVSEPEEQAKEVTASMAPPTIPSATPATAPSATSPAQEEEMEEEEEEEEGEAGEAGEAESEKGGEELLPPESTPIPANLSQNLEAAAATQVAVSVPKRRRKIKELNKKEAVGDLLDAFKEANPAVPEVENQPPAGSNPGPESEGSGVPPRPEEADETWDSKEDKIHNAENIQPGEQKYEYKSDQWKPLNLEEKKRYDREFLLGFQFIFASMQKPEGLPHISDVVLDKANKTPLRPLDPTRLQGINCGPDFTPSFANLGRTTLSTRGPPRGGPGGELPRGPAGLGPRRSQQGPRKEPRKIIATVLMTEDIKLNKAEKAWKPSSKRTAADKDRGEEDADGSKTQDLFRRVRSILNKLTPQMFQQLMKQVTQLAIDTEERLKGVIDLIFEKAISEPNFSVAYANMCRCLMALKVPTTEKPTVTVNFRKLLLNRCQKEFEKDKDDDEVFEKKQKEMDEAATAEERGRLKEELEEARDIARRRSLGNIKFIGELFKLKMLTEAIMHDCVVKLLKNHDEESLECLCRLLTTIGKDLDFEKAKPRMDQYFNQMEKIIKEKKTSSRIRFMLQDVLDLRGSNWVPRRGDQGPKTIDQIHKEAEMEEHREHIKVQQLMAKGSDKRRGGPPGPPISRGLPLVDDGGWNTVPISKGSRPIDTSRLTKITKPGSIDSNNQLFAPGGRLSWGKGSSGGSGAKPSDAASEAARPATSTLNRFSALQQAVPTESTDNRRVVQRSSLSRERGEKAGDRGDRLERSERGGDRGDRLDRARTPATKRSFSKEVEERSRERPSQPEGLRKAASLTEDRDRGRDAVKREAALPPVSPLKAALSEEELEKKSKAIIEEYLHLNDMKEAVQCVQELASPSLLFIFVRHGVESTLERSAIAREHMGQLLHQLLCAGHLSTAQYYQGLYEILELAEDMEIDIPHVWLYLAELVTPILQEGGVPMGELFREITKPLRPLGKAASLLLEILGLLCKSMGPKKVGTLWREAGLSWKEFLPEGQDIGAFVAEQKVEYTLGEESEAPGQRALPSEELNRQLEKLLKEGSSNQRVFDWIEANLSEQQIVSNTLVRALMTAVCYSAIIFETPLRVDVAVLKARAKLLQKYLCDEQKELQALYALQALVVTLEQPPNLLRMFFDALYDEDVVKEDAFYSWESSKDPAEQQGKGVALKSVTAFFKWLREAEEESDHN
Runt-SMMHC FRET: inhibitors of human RUNX1 Runt domain binding to CBFb-SMMHC | Cerulean-Runt/Venus-CBFb-SMMHC FRET ratio 530/480, 1 h | AID 1434 | 0.74% of 220,000 active | inhibition, % at 20 µM | Q01196+Q13951;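 active means mean inhibition across duplicate retests at 20 µM reaching about 50%, limit read from the data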;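 further: 0% = DMSO wells and 100% = wells with excess untagged CBFb-SMMHC; inhibitors lower the FRET ratio by blocking Runt binding to CBFb-SMMHC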
Runt-CBFb FRET: Runt domain-CBFb interaction inhibition. inhibition, % at 20 µM. 0.46% of 220,000 active. Q01196+Q13951. Cerulean-Runt/Venus-CBFb FRET ratio 530/480, 1 h;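 active means inhibition over about 50% at 20 µM in the single-dose screen, limit read from the data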;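 further: 0% = DMSO wells and 100% = excess unlabeled CBFb competitor control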
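test system = Cerulean-tagged RUNX1 Runt domain (FRET donor) fusion protein | reagent = Venus-CBFb binding partner, 100 nM | incubation = protein complex preformed 1 h, compound exposure 1 h, room temperature, dark | detection = FRET fluorescence | read-out basis = loss of energy transfer signal | controls = 5 µM unlabeled CBFb as full-inhibition high control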
PERK inh: human PERK inhibition, primary cell-based screen. Q9NZJ5. CHO PERK-DD fusion, SEAP luminescence translation reporter. inhibition, % at 5.6 µM. 0.17% of 220,000 active. AID 1416;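 active means inhibition above the mean inhibition of all tested compounds plus 3 SD, set separately per screening campaign, cut at about 2.9% in these data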;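 further: PERK kinase domain activated by AP20187 dimerizer at 100 nM; 0% = DMSO with dimerizer and 100% = rapamycin at 8.4 µM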
Hck-Nef inh: inhibitors of human Hck kinase activated by Nef | P08631 | Recombinant Hck-YEEI plus Nef, Z-Lyte FRET kinase assay | inhibition, % at 20 µM | 0.68% of 220,000 active;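 active means Hck-Nef kinase inhibition above about 50%, limit read from the data; inactive means inhibition below that limit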;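 further: 0% = DMSO with Hck plus Nef and 100% = Hck alone without Nef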
An asterisk follows results filed as active; ? = inconclusive; . = no result given; ! = not active in a repeat; [ ] = dose if it differs, or a comment. An excerpt weighted towards active compounds, which were near 2.2% of everything screened.

SMILES	RanGTP-Impb inh	eIF4E 4G PPI	Runt-SMMHC FRET	Runt-CBFb FRET	PERK inh	Hck-Nef inh
Clc1ccccc1Cc1noc(CN2CCN3CCCC3C2)n1 (stereo not drawn)	?	-3.0	-2.7	-1.6	-0.2	5.0
COC(=O)/C=c1/s/c(=C(\C#N)C(=O)NCc2ccco2)n(-c2ccccc2)c1=O	-3.2	-5.0	-3.9	4.3	-0.5	2.0
Cc1nn(CCCC(=O)Nc2sc3c(c2C#N)CCC3)c(C)c1[N+](=O)[O-]	-1.2	-8.9	1.5	0.6	-1.5	-1.0
CCc1nccn1CCC(=O)NC1CC(C)(C)Cc2c1cnn2-c1ccc(C)cc1 (stereo not drawn)	6.1	.	.	.	.	.
CCOC(=O)C1=C(CSc2nc(CC)c(C)cc2C#N)OC(N)=C(C#N)C1c1ccccc1 (stereo not drawn)	21.8*	-2.4	44.7	24.8	-1.1	10.5
O=c1cc(CN2CCOCC2)c2cc(Cl)ccc2o1	1.4	.	.	.	.	.
COc1ccc(Br)cc1C1NC(=O)c2c(sc3c2CCN(C)C3)N1 (stereo not drawn)	.	.	65.0*	113.3*	.	.
CC(C)OC(=O)c1c2nc3ccccc3nc2n2c1[nH]c(=O)c1ccccc12	10.9	-4.2	62.0*	16.6	0.5	1.5
CC1CCCC(C)N1C(=O)Nc1cccc(Cl)c1 (stereo not drawn)	-2.2	-3.2	-1.6	-0.9	2.9*	2.6
COc1ccc(N(CN2C(=O)c3ccccc3C2=O)C(=O)COc2ccc(Cl)cc2Cl)cc1	2.2	6.0	1.1	1.4	1.2	3.0
CCCc1cc(C(=O)Nc2cc(Br)ccc2O)no1	-4.8	-1.6	4.8	1.9	3.1*	-3.6
CCOC(=O)C1=C(C)N=c2s/c(=C3\C(=O)Nc4ccccc43)c(=O)n2C1c1ccc2c(c1)OCO2 (stereo not drawn)	-2.0	-2.8	-3.8	16.2	1.1	2.0
CN(C)CCC(O)(c1ccccc1)c1ccccc1	1.1	2.6	0.3	0.0	-0.5	-1.4
CSCC(C)N1CCC(n2nccc2NC(=O)c2ccc3c(c2)OCO3)CC1 (stereo not drawn)	11.3	.	.	.	.	.
COc1ccc(C#Cc2ccc3c(c2)c(=O)c2ccccc2n3C)cc1	84.5*	.	.	.	.	.
Cc1ccc(NC(=O)COC(=O)CCc2c[nH]c(=O)[nH]2)cc1	-5.1	-4.9	-1.5	-0.4	4.0*	0.4
O=C(CN1CCN(c2ccc(O)cc2)CC1)Nc1cc(S(=O)(=O)N2CCCCC2)ccc1Cl	1.9	2.5	7.7	9.7	-0.6	61.1*
COc1ccc(/C=C2/SC(=S)N(c3ccc(S(=O)(=O)Nc4nccs4)cc3)C2=O)cc1	-5.6	-1.0	-20.9	-9.8	-0.7	59.2*
CC[C@H](C)/C=C(C)/C=C/C1=CC2=CC(=O)[C@]3(C)OC(=O)[C@@H](C(C)=O)[C@@H]3C2=CO1	54.7*	3.9	85.4*	7.7	0.5	-46.5
O=C(O)CSc1ncnc2scc(-c3ccc(Br)cc3)c12	7.4	-2.4	-11.1	-2.9	3.6*	7.8
Cc1ccc(NC(=O)CN2C(=O)/C(=C3\SC(=S)N(C4CCS(=O)(=O)C4)C3=O)c3ccccc32)cc1 (stereo not drawn)	.	1.3	7.6	11.4	0.4	97.0*
CCOC(=O)c1c(C)[nH]c(C=C2C(=O)CCCC2=O)c1O	-2.2	-3.1	-12.9	-0.6	0.6	3.6
CCOc1ccc(/C=C(\C#N)C(=O)Nc2ccccn2)cc1	1.8	.	.	.	.	.
Cc1cc(Nc2ccccc2)n(CCO)n1	-4.4	-1.0	-0.7	-0.6	1.1	-7.1
COc1ccc(NC(=O)CCS(=O)(=O)c2ccc3nc(C)sc3c2)cc1OC	0.1	.	.	.	.	.
SMILES	RanGTP-Impb inh	eIF4E 4G PPI	Runt-SMMHC FRET	Runt-CBFb FRET	PERK inh	Hck-Nef inh
O=C(O)C1CCN(C(=O)c2csc(-c3ccc4c(c3)CCO4)n2)CC1	-2.8	-1.1	0.1	0.9	0.3	3.8
N#Cc1nc(-c2ccco2)oc1N1CCc2ccccc2C1	2.4	6.9	2.2	1.8	-1.1	1.6
CCCCNC(=O)c1cc2c(=O)n3cccc(C)c3nc2n(Cc2ccccc2)c1=N	188.4*	5.5	62.5*	11.7	-0.6	10.4
COC(=O)Cc1n[nH]c(=O)c2ccccc12	3.0	-1.4	4.2	3.7	3.5*	-16.7
COc1ccc(/C=N/n2cnc3c([nH]c4ccc(Br)cc43)c2=O)cc1CN1CCOCC1	-0.3	40.8*[fluorescence artefact?]	1.4	0.1	0.7	6.6
Cc1ccccc1NC(=O)CSC(N)=O	2.3	-2.8	4.4	3.6	3.1*	0.1
COc1ccccc1NCCC(=O)OCC(=O)NC1CCCC(C)C1C (stereo not drawn)	1.5	-2.6	-2.0	-1.4	0.3	4.3
CN(C)/C=C/c1c([N+](=O)[O-])c2ccc(O)cc2n1-c1ccccc1	0.9	6.0	4.3	7.3	1.1	104.5*
Cn1nc(OCC(=O)O)cc1C(F)(F)F	0.5	-3.4	-3.2	-1.0	3.0*	6.0
CC1(C)CC(=O)c2ccc(OCc3ccc([N+](=O)[O-])cc3)cc2O1	27.5	33.7*	3.6	-3.5	0.2	4.1
COc1cc(/C=N/N2CCN(C3c4ccccc4-c4ccccc43)CC2)cc(OC)c1O	0.9	-2.3	55.6*	49.5	0.5	1.8
COc1cc(O)c2c(c1)OC(C)(C)CC2=O	5.8	-9.4	-5.8	-1.0	1.1	0.5
Cc1ccc(S(=O)(=O)Nc2ccccc2C(=O)N2CCCCC2)cc1	7.5	.	.	.	.	.
CCOC(=O)Cn1nc(NC(=O)COc2ccc(F)cc2)cc1C	-1.2	.	.	.	.	.
CCOC(=O)C1=C(C)OC(N)=C(C#N)C1c1cccs1 (stereo not drawn)	5.1	-0.8	-3.6	1.6	-0.8	-4.5
O=C(/C=C/Nc1nccs1)C(F)(F)Cl	-3.9	3.2	70.9*	44.7	2.4	-1.4
COC(CNc1ncnc2c1cnn2C)OC	2.8	-1.9	1.0	0.9	1.6	13.6
COc1ccccc1OCCn1cc(/C=C(\C#N)C(=O)NCc2ccco2)c2ccccc21	2.5	-1.9	-7.9	0.3	0.2	2.5
Nc1nc(C2CC(=O)OC23CCCCC3)cs1 (stereo not drawn)	20.6*	5.2	-1.1	2.9	0.2	6.3
COc1ccccc1Nc1nc(-c2ccccc2)nc2ccccc12	-0.9	1.1	2.8	-2.4	1.4	4.8
C1=CCN(Cc2ccccc2)C1	1.7	.	.	.	.	.
CC(C)N1CCc2c(sc(NC(=O)c3ccc(C(=O)c4ccccc4)cc3)c2C(N)=O)C1	63.5*	.	.	.	.	.
CC(=O)n1c2c(c3ccccc31)OC(N)=C(C#N)C2c1cccc(Cl)c1Cl (stereo not drawn)	7.2	2.3	-8.0	3.1	0.8	3.7
O=C(COC(=O)c1ccccc1SCC(=O)N1CCCC1)NC1CCCCC1	-2.9	.	.	.	.	.
